# Laboratory results published in ChEMBL document CHEMBL5724801, “EUbOPEN Chemogenomics Library - Multiplex” (2024).
# Values joined by “and” are separate entries in the source; they are usually repeats but may differ in a detail not shown here. Equal values may be shown once.
# Test system: HEK-293T
# Test: Multiplex assay against HEK293T
# Type: toxicity, cell-based
# Conditions: human
# Procedure, shortened: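 Values for tubulin, mitochondrial-mass and membrane-permeability phenotypes are per cents of cells with healthy nuclei. These cells were identified by CellPathfinder machine-learning gating of live cells that had been stained at seeding with Hoechst33342, BioTracker Green Microtubule Cytoskeleton Dye, MitoTracker Red and Annexin V Alexa Fluor 680 and imaged on a CQ1 microscope at 37°C and 5% CO2 after compound addition. The gating first set Hoechst high-intensity objects apart from normal cells, then split normal cells into healthy, pyknosed or fragmented nuclei, and pyknosed cells into mitotic or apoptotic.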
# [1] = 12 h, 1 µM, compound concentration 1 uM
# [2] = 12 h, 10 µM, compound concentration 10 uM
# [3] = 24 h, 1 µM, compound concentration 1 uM
# [4] = 24 h, 10 µM, compound concentration 10 uM
# [5] = 48 h, 1 µM, compound concentration 1 uM
# [6] = 48 h, 10 µM, compound concentration 10 uM
structure (smiles),measurement,setting,value
COc1ccc2nc3ccc(OC)cc3c(SCCCN)c2c1.Cl,Population Apoptotic (%),[1],9.64% and 17.91%
same,Population Fragmented Nuclei (%),[1],1.39% and 4.49%
same,Population Hoechst High Intensity Objects (%),[1],0.55% and 0%
same,Population Membrane Permeable-Phenotype (%),[1],1.06% and 0%
same,Population Mitotic Cells (%),[1],90.36% and 82.09%
same,Population Normal (%),[1],99.45% and 100%
same,Population Pyknosed Nuclei (%),[1],46.24% and 85.9%
same,Population Tubulin-Different-Phenotype (%),[1],5.85% and 13.33%
same,Total Cell Count,[1],361 and 156
same,Population Apoptotic (%),[2],19.66% and 51.55%
same,Population Fragmented Nuclei (%),[2],81.39% and 89.94%
same,Population Healthy Nuclei (%),[2],8.58% and 2.44%
same,Population Hoechst High Intensity Objects (%),[2],3.16% and 0.62%
same,Population Membrane Permeable-Phenotype (%),[2],0% and 3.23%
same,Population Mitochondria Different-Phenotype (%),[2],15% and 9.68%
same,Population Mitotic Cells (%),[2],80.34% and 48.45%
same,Population Normal (%),[2],96.84% and 99.38%
same,Population Pyknosed Nuclei (%),[2],10.03% and 7.63%
same,Population Tubulin-Different-Phenotype (%),[2],31% and 48.39%
same,Total Cell Count,[2],1204 and 1280
same,Population Apoptotic (%),[3],11.89% and 22.43%
same,Population Fragmented Nuclei (%),[3],1.64% and 2.45%
same,Population Healthy Nuclei (%),[3],72.36% and 31.9%
same,Population Hoechst High Intensity Objects (%),[3],0% and 0.61%
same,Population Membrane Permeable-Phenotype (%),[3],1.51% and 3.85%
same,Population Mitochondria Different-Phenotype (%),[3],22.86% and 15.38%
same,Population Mitotic Cells (%),[3],88.11% and 77.57%
same,Population Normal (%),[3],100% and 99.39%
same,Population Pyknosed Nuclei (%),[3],26% and 65.64%
same,Population Tubulin-Different-Phenotype (%),[3],16.33% and 11.54%
same,Population Apoptotic (%),[4],66.98% and 59.74%
same,Population Fragmented Nuclei (%),[4],80.88% and 91.28%
same,Population Healthy Nuclei (%),[4],10.6% and 3.22%
same,Population Hoechst High Intensity Objects (%),[4],1.74% and 0.85%
same,Population Membrane Permeable-Phenotype (%),[4],2.27% and 2.22%
same,Population Mitochondria Different-Phenotype (%),[4],31.06% and 15.56%
same,Population Mitotic Cells (%),[4],33.02% and 40.26%
same,Population Normal (%),[4],98.26% and 99.15%
same,Population Pyknosed Nuclei (%),[4],8.51% and 5.5%
same,Population Tubulin-Different-Phenotype (%),[4],37.88% and 35.56%
same,Total Cell Count,[4],1267 and 1411
same,Population Fragmented Nuclei (%),[5],3.15% and 5.62%
same,Population Healthy Nuclei (%),[5],85.43% and 51.69%
same,Population Hoechst High Intensity Objects (%),[5],0.08% and 0.56%
same,Population Membrane Permeable-Phenotype (%),[5],4.52% and 2.17%
same,Population Mitochondria Different-Phenotype (%),[5],15.94% and 31.52%
same,Population Mitotic Cells (%),[5],95.17% and 75%
same,Population Normal (%),[5],99.92% and 99.44%
same,Population Apoptotic (%),[6],52.58% and 29.51%
same,Population Fragmented Nuclei (%),[6],73.59% and 92.69%
same,Population Hoechst High Intensity Objects (%),[6],4.79% and 2.09%
same,Population Membrane Permeable-Phenotype (%),[6],4.62% and 6.67%
same,Population Mitochondria Different-Phenotype (%),[6],54.23% and 53.33%
same,Population Mitotic Cells (%),[6],47.42% and 70.49%
same,Population Normal (%),[6],95.21% and 97.91%
same,Population Pyknosed Nuclei (%),[6],7.17% and 4.2%
same,Total Cell Count,[6],1420 and 1482
COc1ccc2c(c1)C(C(=O)N(Cc1ccc(N(C)C)cc1)c1ccc(C(C)C)cc1)CCC2.Cl (stereo not drawn),Population Apoptotic (%),[1],30% and 43%
same,Population Fragmented Nuclei (%),[1],6% and 5%
same,Population Healthy Nuclei (%),[1],80% and 79%
same,Population Hoechst High Intensity Objects (%),[1],7% and 4%
same,Population Membrane Permeable-Phenotype (%),[1],0%
same,Population Mitochondria Different-Phenotype (%),[1],39% and 61%
same,Population Mitotic Cells (%),[1],70% and 56%
same,Population Normal (%),[1],92% and 95%
same,Population Pyknosed Nuclei (%),[1],13% and 14%
same,Population Tubulin-Different-Phenotype (%),[1],27% and 23%
same,Total Cell Count,[1],413 and 330
same,Population Apoptotic (%),[2],60% and 63%
same,Population Fragmented Nuclei (%),[2],9% and 4%
same,Population Healthy Nuclei (%),[2],78% and 77%
same,Population Hoechst High Intensity Objects (%),[2],10% and 6%
same,Population Membrane Permeable-Phenotype (%),[2],0%
same,Population Mitochondria Different-Phenotype (%),[2],60% and 75%
same,Population Mitotic Cells (%),[2],39% and 36%
same,Population Normal (%),[2],89% and 93%
same,Population Pyknosed Nuclei (%),[2],11% and 17%
same,Population Tubulin-Different-Phenotype (%),[2],64% and 57%
same,Total Cell Count,[2],383 and 361
same,Population Apoptotic (%),[3],31% and 60%
same,Population Fragmented Nuclei (%),[3],9% and 7%
same,Population Healthy Nuclei (%),[3],81% and 79%
same,Population Hoechst High Intensity Objects (%),[3],3% and 6%
same,Population Membrane Permeable-Phenotype (%),[3],0%
same,Population Mitochondria Different-Phenotype (%),[3],20% and 33%
same,Population Mitotic Cells (%),[3],68% and 40%
same,Population Normal (%),[3],96% and 93%
same,Population Pyknosed Nuclei (%),[3],8% and 13%
same,Population Tubulin-Different-Phenotype (%),[3],13% and 11%
same,Total Cell Count,[3],567 and 399
same,Population Apoptotic (%),[4],35% and 45%
same,Population Fragmented Nuclei (%),[4],9% and 7%
same,Population Healthy Nuclei (%),[4],73% and 76%
same,Population Hoechst High Intensity Objects (%),[4],10% and 6%
same,Population Membrane Permeable-Phenotype (%),[4],1% and 0%
same,Population Mitochondria Different-Phenotype (%),[4],51% and 60%
same,Population Mitotic Cells (%),[4],64% and 55%
same,Population Normal (%),[4],89% and 93%
same,Population Pyknosed Nuclei (%),[4],17% and 16%
same,Population Tubulin-Different-Phenotype (%),[4],70% and 60%
same,Total Cell Count,[4],409 and 389
same,Population Apoptotic (%),[5],20% and 46%
same,Population Fragmented Nuclei (%),[5],12%
same,Population Healthy Nuclei (%),[5],80% and 81%
same,Population Hoechst High Intensity Objects (%),[5],1% and 4%
same,Population Membrane Permeable-Phenotype (%),[5],1% and 0%
same,Population Mitochondria Different-Phenotype (%),[5],10% and 17%
same,Population Mitotic Cells (%),[5],79% and 53%
same,Population Normal (%),[5],98% and 95%
same,Population Pyknosed Nuclei (%),[5],6%
same,Population Tubulin-Different-Phenotype (%),[5],10% and 15%
same,Total Cell Count,[5],968 and 631
same,Population Apoptotic (%),[6],59% and 36%
same,Population Fragmented Nuclei (%),[6],15% and 11%
same,Population Healthy Nuclei (%),[6],75% and 79%
same,Population Hoechst High Intensity Objects (%),[6],9% and 3%
same,Population Membrane Permeable-Phenotype (%),[6],6% and 2%
same,Population Mitochondria Different-Phenotype (%),[6],25% and 24%
same,Population Mitotic Cells (%),[6],40% and 63%
same,Population Normal (%),[6],90% and 96%
same,Population Pyknosed Nuclei (%),[6],9% and 8%
same,Population Tubulin-Different-Phenotype (%),[6],53% and 50%
same,Total Cell Count,[6],558 and 482
